Bioassay records deposited in PubChem by several laboratories.
PLK1 PBD inh: blocks phosphopeptide binding to human Plk1 polo box domain | P53350 | Plk1 PBD phosphopeptide binding, fluorescence polarization | inhibition, %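 (tested at about 20 µM)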 | 97,000 compounds, 0.13% hits | AID 693; in the data active means inhibition above about 34%, passing the limit was not always enough
HIV Rev-RRE inh: disrupts HIV-1 Rev binding to RRE RNA. P05866. Rev peptide-RRE RNA binding, FRET. inhibition, % at 8 µM. 97,000 compounds, 0.79% hits;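 active means inhibition above the screen-wide mean plus 3 SD, cut at about 35% in these data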;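 further: 0% = median DMSO wells and 100% = median Neomycin B control wells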
Target sequence (P05866 whole entry, looked up): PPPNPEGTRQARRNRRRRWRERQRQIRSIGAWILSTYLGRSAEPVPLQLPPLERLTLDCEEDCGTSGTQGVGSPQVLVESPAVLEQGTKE
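Assay system: Rev peptide and RRE RNA, both fluorescently labelled; times: 5 min preincubation and 15 min binding, 25 °C; detection: FRET, ex 480 nm, em 540 and 671 nm; read-out basis: % inhibition from 671/540 nm acceptor-to-donor ratio, scaled between controls; benchmarks: DMSO low control, neomycin B high control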
FAK blocker: FAK (human) kinase inhibition. inhibition, %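 (tested at 7 µM)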. biochemical FAK kinase activity assay. 97,000 compounds, 0.84% hits. Q05397;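 further: 0% = DMSO and 100% = reference compound high control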
PLK1 kinase inh: blocks human PLK1 kinase activity; AID 619; recombinant PLK1 kinase, TR-FRET peptide phosphorylation; inhibition, % at 10 µM; 97,000 compounds, 0.53% hits; P53350;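 active means inhibition of 50% or more in the single-concentration screen; inactive means inhibition below 50%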;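 further: 0% = DMSO max control and 100% = H-89 dihydrochloride min control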
E-sel TNF inh: blocks E-selectin expression induced by TNF alpha; HUVEC TNFa-induced E-selectin immunofluorescence, high content; inhibition, % at 2 µM; 120,000 compounds, 0.71% hits; AID 1246;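 active means inhibition above the batch mean plus 3 SD, and confirmed as a hit on visual image review, cut at about 43% in these data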;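 further: 0% = TNF-stimulated DMSO wells and 100% = unstimulated control wells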
F-actin modifier: modifiers of cytoskeleton assembly; 91,000 compounds, 0.18% hits; inhibition, % at 2 µM; HUVEC TNFa F-actin phalloidin imaging, high content;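 active means inhibition above the batch mean plus 3 SD and confirmed as a hit by visual image inspection, cut at about 30% in these data, passing the limit was not always enough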
FAK inh conf: FAK (human) inhibition confirmed. shares compounds with FAK blocker. FAK kinase biochemical inhibition assay. inhibition, % at 7 µM. 750 compounds, 28% hits
The depositor's hits bear a star; / = no result shown; [ ] = dose if it differs, or a comment. An excerpt weighted towards active compounds, which were near 2.2% of everything screened. Unless noted, no stated cut-off is given here; in the data, active means inhibition above about 19%; inactive means the rest.

SMILES	PLK1 PBD inh	HIV Rev-RRE inh	FAK blocker	PLK1 kinase inh	E-sel TNF inh	F-actin modifier	FAK inh conf
CC1CCCCN1C(=O)CSc1ccc(-c2ccc(F)cc2)nn1 (stereo unspecified)	-20.1	3.8	26.2*	-4.3	/	-21.6	9.8
CCOc1ccc(/C=C\C(C)=N\O)cc1	-19.2	2.2	20.1*	-2.6	-10.5	30.5	8.0
Cc1ccccc1NC1=C/C(=N\S(=O)(=O)c2cccs2)c2ccccc2C1=O	-50.3	4.3	42.1*	-5.6	76.2*	-2.4	32.5*
CCN(CC)C(=O)CSc1nc(N)c2c3c(sc2n1)CC(C)CC3 (stereo unspecified)	-12.8	-0.5	27.6*	-3.4	17.6	10.8	31.9*
Cc1ccc(-c2onc3ccc(C4(C)OCCO4)cc23)cc1	16.6	-1.5	0.4	1.7	/	-2.5	/
O=C(COc1ccc(/C=N/NC(=O)c2cc3ccccc3o2)cc1Cl)Nc1ccccc1	-3.8	-9.8	39.6*	-14.6	/	-4.5	35.8*
Fc1ccc2c(c1)/C(=N/Nc1ccccn1)CCS2	/	/	/	/	23.9	/	/
COc1ccc(CNC(=O)C(c2ccc(C)o2)N(C(=O)c2csnn2)c2ccc(C(C)C)cc2)cc1 (stereo unspecified)	-15.5	-0.5	2.4	-13.5	-9.6	6.2	/
O=C(Cn1c(=O)n(Cc2ccco2)c(=O)c2c3c(sc21)CCCCC3)Nc1ccccc1	-15.4	1.2	32.0*	-20.4	-12.6	5.2	3.5
Cc1ccc2nc(C)cc(Nc3ccc4c(c3)OCCO4)c2c1	-3.6	2.2	-1.2	-7.8	-3.8	5.1	/
N#Cc1c(-c2ccco2)cc(-c2cccnc2)nc1N	35.7	13.8	19.6*	54.9*	/	22.1	5.7
Cc1nc2c(=O)n(C)c(=O)n(C)c2nc1Cl	/	/	/	/	13.6	/	/
Cc1ccc(C(=O)Nc2nc(=O)n(C(=O)CC(C)C)s2)cc1	11.6	3.2	-0.1	-10.3	/	/	/
CCC1(CC)NC(=O)N(CC(=O)Nc2sc3c(c2C(N)=O)CCC3)C1=O	3.3	15.4	28.2*	-7.7	/	-11.9	6.3
Cc1ccc(NC(=O)c2ccc(CSc3ccccn3)cc2)cc1	5.0	-6.2	-8.5	-13.0	1.3	15.2	/
COC(=O)c1c(NC(=O)COC(=O)Cn2cnc3ccccc32)sc2c1CCCC2	/	/	/	/	-9.1	/	/
Cn1c(=O)[nH]c(=O)c2c1nc(Br)n2CCSc1nnnn1-c1ccccc1	-10.0	1.9	0.0	-1.6	-20.9	/	/
CCCCCCc1cc2cc(C(=O)Nc3ccccc3)c(=O)oc2cc1O	/	/	/	/	3.8	/	/
COc1ccc2[nH]c(=O)c(-c3noc(-c4ccccc4)n3)cc2c1	0.2	13.6	59.3*	10.4	/	16.0	35.6*
COc1cc(-c2nnc(-c3ccccc3)o2)cc(OC)c1OC	-2.3	-1.2	4.3	-18.4	1.6	-3.8	/
CC(=O)N1CCc2cc(S(=O)(=O)NCCC(=O)N3CCN(c4ccccn4)CC3)ccc21	-0.7	0.3	31.6*	-6.0	8.5	3.0	1.1
CS(=O)(=O)Nc1cccc(C2=NN(C(=O)c3ccccc3Cl)C(c3ccccc3O)C2)c1 (stereo unspecified)	/	/	/	/	9.3	/	/
CCOC(=O)CN1C(=O)C2Cc3ccccc3CN2C1=S (stereo unspecified)	15.8	-2.8	1.2	-5.2	1.4	-1.2	/
Oc1ccc(Br)cc1/C=N/n1cnc2ccccc21	17.5	5.6	19.0*	-5.1	/	-20.5	5.6
Cc1ccc2cc(CCNC(=O)C(C)(C)C)c(=O)[nH]c2c1	/	/	/	/	-0.7	/	/
SMILES	PLK1 PBD inh	HIV Rev-RRE inh	FAK blocker	PLK1 kinase inh	E-sel TNF inh	F-actin modifier	FAK inh conf
Cc1cccc(N2CSC3=C(C#N)C(c4ccc(C)o4)CC(=O)N3C2)c1 (stereo unspecified)	-3.4	8.2	24.4*	-13.0	-12.8	-0.3	8.5
COc1ccc(-c2cn[nH]c2N)cc1	1.2	6.4	6.3	17.7	0.3	4.1	/
COC(=O)c1c(NC(=O)Cc2cccs2)sc2c1CCCC2	16.2	15.8	20.7*	-12.3	-1.7	38.2	8.2
O=C(N/N=C/c1ccc(F)cc1)c1cc(-c2ccco2)nc2ccccc12	19.4	-176.3	72.1*	-16.6	-64.3	12.6	44.8*
CC(=O)c1ccc(NC(=O)c2ccc3nc(-c4ccco4)c(-c4ccco4)nc3c2)cc1	12.9	-41.7	84.2*	35.9	4.6	-8.6	30.4*
Nc1c(C(=O)Nc2nc3ccccc3s2)sc2nc(-c3cccs3)ccc12	-55.4	132.7*[fluorescence artefact?]	49.5*	-18.4	-32.7	-36.5	26.8*
CC(C)c1cc(C(=O)OCC(=O)NC(=O)NCc2ccco2)c(O)c(C(C)C)c1	/	/	/	/	-13.7	/	/
CC1CCCC(C)N1CC(C)(C)NS(=O)(=O)c1ccc(Cl)cc1 (stereo unspecified)	3.1	-5.6	1.1	-9.9	-0.8	9.6	/
CCc1ccccc1N(CC(=O)NCc1ccco1)C(=O)c1snc(C(N)=O)c1N	2.5	10.4	40.8*	-2.8	/	23.6	14.9
COc1ccc(/C=C/C(=O)c2ccc(NC(=O)c3cccs3)cc2)cc1OC	12.8	1.4	1.4	-11.0	17.1	13.4	/
O=C1NCCc2c1[nH]c1c(Cl)ccc(Cl)c21	7.3	1.9	73.5*	-11.7	17.9	1.0	61.7*
CC1(C)Cc2c(C#N)c(N3CCN(C(=O)c4ccccc4Cl)CC3)nc(-c3ccco3)c2CS1	-12.1	50.8*	25.3*	-18.9	-15.2	-8.3	-1.0
CCOc1cc(CNc2ccc(O)cc2)cc(Br)c1OCc1ccccc1F	5.4	1.9	21.6*	-11.4	18.8	26.4	3.2
O=c1cc(-c2ccco2)oc2c1ccc1ccccc12	9.1	-0.2	25.5*	7.0	12.1	/	21.7*
CCN1CCCC1CNc1ncnc2c1[nH]c1ccc(Cl)cc12 (stereo unspecified)	4.4	6.2	20.8*	-5.2	-16.2	8.1	2.2
CCC(C)NS(=O)(=O)c1ccc(OCC(=O)NCc2ccccn2)cc1 (stereo unspecified)	/	/	/	/	11.3	/	/
C=CCN1C(c2ccc(Br)cc2)=CS/C1=C(/C#N)c1nnc(N2CCOCC2)n1-c1ccccc1	/	/	/	/	9.1	/	/
Cc1ccc2cc3cc(C(=O)NCc4ccc5c(c4)OCO5)oc3nc2c1	-11.3	2.4	27.9*	-30.2	/	2.9	19.9*
C/C(=N\N=C(N)N)c1ccc(Cl)cc1Cl	/	/	/	/	8.7	/	/
